# Bioassay records deposited in PubChem BioAssay by several laboratories.
# Most compounds without a hit are left out; they make up all but 4.1% or so of the library.
# Cl transport mod = KCC2 (human) Cl- transport modulation; Q9H2X9; KCC2 cells, thallium flux FluoZin-2 fluorescence; B-score of Tl+ flux slope (higher = more flux/activation; lower = inhibition) at 10 µM; 190,000 compounds, 2.2% hits; AID 1456;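 active = thallium flux slope and its plate-corrected score both differing from the plate sample mean at a set confidence after two filtering rounds, in either direction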;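 note: slope of fluorescence scaled to starting intensity during 10 to 20 s after thallium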
# KCNK3 inh = human KCNK3 channel inhibition, primary screen | O14649 | CHO-KCNK3 thallium flux, FluxOR fluorescence; stronger effect = lower value | B-score at 10 µM | 340,000 compounds, 0.84% hits | AID 602410;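 active = B-score under library mean minus 4 SD, starting fluorescence ratio at most library mean plus 5 SD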;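 note: more negative B-score means stronger inhibition of thallium flux through KCNK3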
# KCNQ1 inh = inhibitors of human KCNQ1 potassium channel | 310,000 compounds, 1.3% hits | CHO-K1 KCNQ1, FluxOR thallium flux fluorescence; stronger effect = higher value | B-score at 10 µM | AID 2642;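 active = compounds whose thallium flux B-score, printed positive for inhibition, exceeds three library SD while starting fluorescence stays within three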;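 note: channel opened by potassium depolarization with thallium stimulus after 20 min compound exposure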
# hERG rescue = shields human hERG channel from block by proarrhythmic agents. Q12809. CHO-hERG, FluxOR thallium flux, dofetilide IC70 present. activation (rescue from dofetilide block), less the hit threshold, % at 10 µM. 310,000 compounds, 0.51% hits. AID 1511;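 active = activation above the mean of controls blocked by dofetilide plus 5 SD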;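 note: thallium influx through hERG after potassium depolarization seen as dye fluorescence rise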
# KCNQ1 pot = potentiates or activates the human KCNQ1 potassium channel; B-score at 10 µM; P51787; CHO-K1 KCNQ1, thallium flux FluxOR fluorescence; stronger effect = higher value; 310,000 compounds, 0.35% hits;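 active = fluorescence ratio B-score, a plate-corrected score, at least three library SD, with initial intensity B-score within 5 SD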
#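 Schedule – 37 °C overnight plating, 90-min dark dye load, 20-min compound pretreatment · System – stable KCNQ1 CHO-K1 line · Probe or stimulus – thallium- and potassium-containing depolarizing buffer · Measured by – kinetic FluxOR fluorescence, 10 s baseline plus 110 s post-stimulus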
# KCNK9 inh = human KCNK9 channel inhibition. Q9NPC2. 310,000 compounds, 1.2% hits. HEK293 KCNK9, FluxOR thallium flux fluorescence; stronger effect = lower value. AID 488922. B-score at 10 µM;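 active = ratio B-score over 3 SD below the library mean, with starting fluorescence within 5 SD of its mean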;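 note: negative B-score means less thallium flux so channel inhibition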
# KCC2 secondary = confirmation of human KCC2 transport modulators. shares compounds with Cl transport mod. AID 1713. normalised thallium flux (F/F0 slope) at 10 µM. HEK293-KCC2, thallium flux, FluoZin2 fluorescence; stronger effect = higher value. 3,700 compounds, 15% hits;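 active = thallium flux slope above the same plate's solvent-only control mean plus 3 SD; inconclusive = the two replicate wells disagree; inactive = no significant difference from solvent-only control wells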
# KCC2 bumet counter = thallium flux persisting under bumetanide in KCC2 cells, counter-screen secondary assay. shares compounds with Cl transport mod. normalized thallium flux at 10 µM. AID 1714. 3,700 compounds, 49% hits. HEK293-KCC2 + bumetanide/ouabain, thallium flux FluoZin2; stronger effect = higher value;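 active = thallium entry rate above the same plate's blocked-transporter control wells by more than 3 SD; inconclusive = the two repeat wells disagree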;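 note: raw slope of fluorescence over initial fluorescence between 10 and 20 s after thallium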
# KCC2 sec2 = KCC2 (human) modulation, second secondary assay; shares compounds with Cl transport mod; HEK293-KCC2, thallium flux FluoZin2 fluorescence; actives lie on both sides; F/F0 rise rate, 10–20 s post-thallium; normalized thallium flux at 10 µM; 3,700 compounds, 23% hits; AID 1715;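 active = thallium flux slope more than 3 SD above or below the plate's solvent-only control mean, mostly below; inconclusive = the two repeat wells disagreed; inactive = no significant shift from solvent-only controls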;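 note: raw slope with 0.1% DMSO as baseline and bumetanide as block control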
# HEK counter1 = acts in parental HEK cells, KCC2 counter-screen; shares compounds with Cl transport mod; HEK293 parental cells, thallium flux FluoZin2, ouabain; baseline-ratio fluorescence slope, 10–20 s after thallium; thallium flux rate (normalised fluorescence) at 10 µM; 3,700 compounds, 46% hits; AID 1716;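 active = thallium flux rate significantly above the same plate's solvent-only control wells, beyond their mean plus 3 SD; inconclusive = the two replicate wells gave conflicting results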
# KCC2 retest ouab = modulates human KCC2 on retest with ouabain; shares compounds with Cl transport mod; HEK293-KCC2, thallium flux FluoZin2 fluorescence; bidirectional: low = inhibitor, high = activator; raw Tl+ flux slope (below DMSO = inhibition, above = activation) at 10 µM; 3,700 compounds, 48% hits;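 active = thallium flux slope beyond 3 SD from same-plate DMSO control mean in most replicates, usually higher, sometimes lower; inconclusive = repeat tests gave conflicting results; inactive = no significant difference from controls in most replicates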;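 note: slope of initial-normalized fluorescence between seconds 10 and 20 after thallium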
# HEK counter2 = counter-screen for KCC2 modulators: effect in parental HEK293 cells | AID 1718 | 3,700 compounds, 33% hits | shares compounds with Cl transport mod | thallium flux FluoZin-2 fluorescence slope | thallium flux slope at 10 µM;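 active = thallium flux slope above the same plate's solvent-control mean plus 3 SD in both duplicate wells; inconclusive = duplicate wells that disagreed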;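 note: run without ouabain in cells lacking the KCC2 cotransporter; slope of fluorescence scaled to its starting value between 10 and 20 s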
# An asterisk follows results filed as active; i = inactive; ? = inconclusive; nt = no result shown.
SMILES,Cl transport mod,KCNK3 inh,KCNQ1 inh,hERG rescue,KCNQ1 pot,KCNK9 inh,KCC2 secondary,KCC2 bumet counter,KCC2 sec2,HEK counter1,KCC2 retest ouab,HEK counter2
CCOc1cc(-c2noc(CCCC(N)=O)n2)cc(Br)c1OC,4.46*,i,i,-12.1,i,i,0.00727,?,0.0284,0.00741,0.0193,0.00998
CCOC(=O)c1cc2c(ccn2-c2ccc(F)cc2)n1CC(=O)N(CC)CC,-5.48*,i,i,-13.4,i,i,0.0146,0.00364,0.0228*,?,0.0121*,0.009
Cc1cccc(OCCC(=O)NNC(=O)c2ccoc2C)c1,nt,i,nt,nt,nt,nt,nt,nt,nt,nt,nt,nt
Cc1ccc(C(=O)N/N=C2\CCCc3ccccc32)c(C)c1,0.257,i,i,-10.8,i,i,nt,nt,nt,nt,nt,nt
O=C(COc1c(F)c(F)c(C(F)(F)F)c(F)c1F)Nc1ccc(N2CCOCC2)c(Cl)c1,-1.18,i,i,-5.1,i,i,nt,nt,nt,nt,nt,nt
O=C(NCc1ccccc1)c1onc(CSc2ccccc2)c1C(=O)NCC1CC1,-2.6,i,i,-5.7,i,i,nt,nt,nt,nt,nt,nt
O=C(/C=C/c1cccc([N+](=O)[O-])c1)NCCSCc1ccc(Cl)cc1Cl,-1.36,i,i,-13.3,i,-14.3*,nt,nt,nt,nt,nt,nt
CCCn1c(N)c(C(=O)CSc2nc3ccccc3c(=O)n2Cc2ccccc2)c(=O)[nH]c1=O,39.6*,i,i,-13.7,i,i,0.0161*,0.0803*,0.0283,0.0261*,0.0541*,0.0115*
COc1cccc(CN2CCN(Cc3cc(OC)c(OC)c(OC)c3)CC2)c1OC,nt,i,i,1.1,i,i,nt,nt,nt,nt,nt,nt
CCOc1ccc(-c2nnc(NC(=O)C3CCCC3)o2)cc1,nt,i,i,-12.1,i,i,nt,nt,nt,nt,nt,nt
CC1CCCC(NC(=O)COC(=O)CCC(=O)c2cccs2)C1C (configuration not stated),nt,i,nt,nt,nt,nt,nt,nt,nt,nt,nt,nt
C/C(=N/NC(=O)c1ccc(Br)o1)c1cccs1,nt,i,i,-0.1,i,i,nt,nt,nt,nt,nt,nt
Cc1ccc(N2C(=O)C(Cc3ccc(O)cc3)NC2=S)cc1C (configuration not stated),-3.88*,i,i,-7.8,i,i,0.00878,0.00472,0.0324,0.00737,0.0228,0.0104
O=C(O)C(=O)/C(=C\c1cccc(Cl)c1)c1ccc2ccccc2n1,11.2*,i,i,-4.2,i,i,0.00622,0.0224*,0.033,0.0228*,?,0.0159*
Cc1cccc(OCC(=O)NC(=S)NNC(=O)c2ccncc2)c1,nt,i,i,-9.8,i,i,nt,nt,nt,nt,nt,nt
O=C(Nc1ccc2nc3n(c(=O)c2c1)CCCC3)c1cc([N+](=O)[O-])ccc1F,-3.05*,i,i,-17.1,i,i,0.00975,0.00634,0.035,?,0.018,0.0102
Cc1cc2c(Nc3ccc(O)cc3)ncnc2s1,nt,i,i,-3.7,i,i,nt,nt,nt,nt,nt,nt
C=CCN(CC=C)CC(=O)Nn1c(C)ccc1C,nt,i,nt,nt,nt,nt,nt,nt,nt,nt,nt,nt
CCN1CCN(C(=O)c2cc(-c3ccc(Cl)s3)nc3ccccc23)CC1,nt,i,i,-10.5,i,i,nt,nt,nt,nt,nt,nt
O=C(Cc1ccc(F)cc1)Nc1ccc(Cl)cn1,nt,i,i,-6.7,i,i,nt,nt,nt,nt,nt,nt
S=C(Nc1ccccc1)Nc1nccs1,138*,i,i,-4.9,i,i,0.0101*,0.0836*,0.05*,0.0696*,0.0687*,0.0393*
COCCCNC(=O)C(C#N)c1nc2ccccc2nc1N1CCCC1 (configuration not stated),-1.14,i,i,-9.3,i,i,?,-0.000272*,0.0193*,0.00528*,0.0125*,?
O=C(Cc1cccs1)N1CCCC(c2nc3c(nnn3Cc3ccccc3Cl)c(=O)[nH]2)C1 (configuration not stated),-3.67*,i,i,-17.0,i,i,0.00672,0.00554,0.031,0.00638,0.0165*,0.0106
Fc1ccc(C(c2nnnn2Cc2ccccc2)N2CCSCC2)cc1 (configuration not stated),-0.844,i,i,-3.6,i,i,nt,nt,nt,nt,nt,nt
CC(=O)c1ccccc1N(C(=O)c1ccco1)C(C(=O)NC1CCCC1)c1ccc(C)cc1 (configuration not stated),nt,i,i,-7.1,i,i,nt,nt,nt,nt,nt,nt
SMILES,Cl transport mod,KCNK3 inh,KCNQ1 inh,hERG rescue,KCNQ1 pot,KCNK9 inh,KCC2 secondary,KCC2 bumet counter,KCC2 sec2,HEK counter1,KCC2 retest ouab,HEK counter2
CC(C)c1ccc(CNn2cnnc2)cc1,nt,i,i,-3.4,i,i,nt,nt,nt,nt,nt,nt
CC(=O)c1c(C)nc(-c2ccc(Cl)cc2)nc1N,1.59,i,i,-4.1,i,i,nt,nt,nt,nt,nt,nt
O=C(Cc1csc(Nc2nc(=S)[nH]c3ccccc23)n1)NCc1cccc(Cl)c1,nt,i,nt,nt,nt,nt,nt,nt,nt,nt,nt,nt
Cc1ccc(C)c(NC(=O)c2nc(-c3ccccc3)n(-c3ccccc3)n2)c1,-0.64,i,i,-10.7,i,i,nt,nt,nt,nt,nt,nt
O=C(NNC(=O)c1csc(-c2cnccc2C(F)(F)F)n1)c1ccc(C(F)(F)F)cc1,5.88*,i,i,-4.4,i,i,?,0.0409*,0.0276,0.013*,?,?
O=C(c1ccccc1)C1(c2ccccc2)OC1c1ccccc1 (configuration not stated),nt,i,nt,nt,nt,nt,nt,nt,nt,nt,nt,nt
Cc1ccc(NC(=O)N(Cc2ccco2)Cc2cc3cc(C)cc(C)c3nc2Cl)cc1,nt,nt,i,-8.6,i,i,nt,nt,nt,nt,nt,nt
